Measurements reported in ChEMBL document CHEMBL1122014, “1,2,5-thiadiazole 1-oxide and 1,1-dioxide derivatives. A new class of potent histamine H2-receptor antagonists” (J Med Chem, 1982).

Experiments:
Adrenergic receptor beta = Adrenergic receptor beta (Rattus norvegicus, UniProt P18090+P10608+P26255); assay: Antagonism of Beta adrenergic receptor in the isolated rat uterus; format: functional, tissue-based
Histamine H2 receptor = Histamine H2 receptor (Cavia porcellus, UniProt P47747); assay: Competitive antagonism of Histamine H2 receptor in the isolated guinea pig atrium; format: functional, tissue-based, Cardiac atrium; details: read-out: pA2 (converted)
Histamine H2 receptor, sequence (P47747 whole entry): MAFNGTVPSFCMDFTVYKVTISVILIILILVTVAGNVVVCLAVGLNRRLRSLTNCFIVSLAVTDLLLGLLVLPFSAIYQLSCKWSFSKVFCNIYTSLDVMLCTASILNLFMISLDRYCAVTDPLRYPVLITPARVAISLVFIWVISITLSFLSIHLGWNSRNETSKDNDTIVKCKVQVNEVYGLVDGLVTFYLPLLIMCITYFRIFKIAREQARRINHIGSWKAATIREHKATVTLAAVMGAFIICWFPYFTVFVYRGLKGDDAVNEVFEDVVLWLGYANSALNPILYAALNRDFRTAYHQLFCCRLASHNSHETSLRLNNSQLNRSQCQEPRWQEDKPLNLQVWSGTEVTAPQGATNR
Method in brief: (§1)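 Isolated guinea pig right atrium; antagonism of the positive chronotropic response to histamine. Apparent KB from the Furchgott method: KB = antagonist concentration/(dose ratio − 1), using a single antagonist concentration that gave parallel dose-response shifts without lowering the maximum. Values are means of three to five preparations per antagonist.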

Histamine H1 receptor = Histamine H1 receptor (Cavia porcellus, UniProt P31389); assay: Antagonism of Histamine H1 receptor in the isolated guinea pig ileum; format: functional, tissue-based; details: read-out: pA2 (converted)
Histamine H1 receptor, sequence (P31389 whole entry): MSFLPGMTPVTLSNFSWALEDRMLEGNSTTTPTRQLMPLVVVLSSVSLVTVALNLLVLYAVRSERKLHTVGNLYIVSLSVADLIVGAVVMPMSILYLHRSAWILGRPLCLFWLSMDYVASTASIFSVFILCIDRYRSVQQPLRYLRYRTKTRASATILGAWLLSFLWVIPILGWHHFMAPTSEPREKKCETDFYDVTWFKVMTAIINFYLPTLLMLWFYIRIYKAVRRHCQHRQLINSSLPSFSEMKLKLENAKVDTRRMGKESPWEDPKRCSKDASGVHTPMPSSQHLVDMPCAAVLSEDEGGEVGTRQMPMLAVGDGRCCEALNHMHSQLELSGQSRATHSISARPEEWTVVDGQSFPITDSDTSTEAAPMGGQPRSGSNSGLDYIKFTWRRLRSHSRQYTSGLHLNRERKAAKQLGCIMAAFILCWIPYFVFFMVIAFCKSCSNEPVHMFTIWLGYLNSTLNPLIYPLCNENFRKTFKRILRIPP
Method in brief: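 Isolated guinea pig ileum; contractile responses to histamine (H1) or methacholine (muscarinic) were tested for blockade.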

Cavia porcellus = organism: Cavia porcellus; assay: Antagonism of the positive chronotropic action of histamine in the isolated guinea pig atrium; format: functional; details: Cardiac atrium; method in brief: as §1
Rattus norvegicus = organism: Rattus norvegicus; assay: Inhibition of gastric acid secretion in the pylorus-ligated rat (after 2h); format: functional; details: Stomach
Method in brief: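 Pylorus-ligated rat, by a modified Shay procedure. Compound given subcutaneously at no fewer than five dose levels (three in one case), with at least five rats per dose.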

[1] = Potency ratio in pylorus-ligated rat relative to cimetidine (after 2h); format: functional

Row | pA2 (Adrenergic receptor beta) | Kb (Histamine H2 receptor) [nM] | Kb (Histamine H1 receptor) [nM] | Compound | Kb (Cavia porcellus) [nM] | ED50 (Rattus norvegicus) [µmol/kg] | Ratio [1]
1 | 4.3 | 25.1 | 126000 | N=C(N)Nc1nc(CSCCNc2n[s+]([O-])nc2N)cs1 (centres undefined) | – | – | –
2 | – | – | – | CNC1=NS(=O)(=O)N=C1NCCSCc1ccc(CN(C)C)s1 | 140 | 0.072 | 94
3 | – | – | – | CNC1=NS(=O)(=O)N=C1NCCSCc1[nH]cnc1C | 11500 | 131 | 0.07
4 | – | – | – | CN/C(=N\CCSCc1nc[nH]c1C)NC#N [CIMETIDINE] | 1200 | 9.4 | –
5 | – | – | – | CN(C)Cc1cccc(OCCCNc2n[s+]([O-])nc2N)c1 (centres undefined) | 65 | 0.066 | 142
